From PubChem BioAssay
Rpn11 block: blocks the human proteasome subunit Rpn11; inhibition, % at 20 µM; AID 588493; human 26S proteasome, Ub4-pepOG fluorescence polarization; 20S core pre-blocked with epoxomicin; actives 0.59% (n = 360,000);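 active = inhibition at 20 µM, scaled to each plate's controls, above about 33%, limit read from the data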
CSN inh: blocks human CSN-mediated cullin deneddylation; Purified CSN, SCF-Nedd8-OG deneddylation, fluorescence polarization; inhibition, % at 12.5 µM; actives 0.38% (n = 360,000);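 active = pattern-corrected inhibition above about 35%, with an unprinted fluorescence ratio check between 0.5 and 1.5, limit read from the data, passing the limit was not always enough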
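Test system: Human Csn5 produced in HEK293T cells | Compound: 12.5 µM single point | Times: 90 min, room temperature | Signal: Fluorescence polarization readout | Read-out basis: % inhibition of substrate cleavage by Csn5 | Controls: no-enzyme wells high, enzyme-with-substrate wells low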
SUMO1 PPI mod: SUMO1-SIM interaction modulation; P63165; inhibition, % at 20 µM; SUMO1 binding to a labelled peptide, TR-FRET, 1 h; actives 0.33% (n = 360,000); in the data active = inhibition above about 37%
DNMT1 block: blocks human DNA methyltransferase DNMT1 | P26358 | DNMT1 molecular beacon, Hinp1I cleavage, fluorescence | inhibition (reported as % activation of signal), % at 10 µM | actives 0.83% (n = 360,000) | AID 588458; in the data active = inhibition above about 50%
Target sequence (P26358 504-1616 limits assumed): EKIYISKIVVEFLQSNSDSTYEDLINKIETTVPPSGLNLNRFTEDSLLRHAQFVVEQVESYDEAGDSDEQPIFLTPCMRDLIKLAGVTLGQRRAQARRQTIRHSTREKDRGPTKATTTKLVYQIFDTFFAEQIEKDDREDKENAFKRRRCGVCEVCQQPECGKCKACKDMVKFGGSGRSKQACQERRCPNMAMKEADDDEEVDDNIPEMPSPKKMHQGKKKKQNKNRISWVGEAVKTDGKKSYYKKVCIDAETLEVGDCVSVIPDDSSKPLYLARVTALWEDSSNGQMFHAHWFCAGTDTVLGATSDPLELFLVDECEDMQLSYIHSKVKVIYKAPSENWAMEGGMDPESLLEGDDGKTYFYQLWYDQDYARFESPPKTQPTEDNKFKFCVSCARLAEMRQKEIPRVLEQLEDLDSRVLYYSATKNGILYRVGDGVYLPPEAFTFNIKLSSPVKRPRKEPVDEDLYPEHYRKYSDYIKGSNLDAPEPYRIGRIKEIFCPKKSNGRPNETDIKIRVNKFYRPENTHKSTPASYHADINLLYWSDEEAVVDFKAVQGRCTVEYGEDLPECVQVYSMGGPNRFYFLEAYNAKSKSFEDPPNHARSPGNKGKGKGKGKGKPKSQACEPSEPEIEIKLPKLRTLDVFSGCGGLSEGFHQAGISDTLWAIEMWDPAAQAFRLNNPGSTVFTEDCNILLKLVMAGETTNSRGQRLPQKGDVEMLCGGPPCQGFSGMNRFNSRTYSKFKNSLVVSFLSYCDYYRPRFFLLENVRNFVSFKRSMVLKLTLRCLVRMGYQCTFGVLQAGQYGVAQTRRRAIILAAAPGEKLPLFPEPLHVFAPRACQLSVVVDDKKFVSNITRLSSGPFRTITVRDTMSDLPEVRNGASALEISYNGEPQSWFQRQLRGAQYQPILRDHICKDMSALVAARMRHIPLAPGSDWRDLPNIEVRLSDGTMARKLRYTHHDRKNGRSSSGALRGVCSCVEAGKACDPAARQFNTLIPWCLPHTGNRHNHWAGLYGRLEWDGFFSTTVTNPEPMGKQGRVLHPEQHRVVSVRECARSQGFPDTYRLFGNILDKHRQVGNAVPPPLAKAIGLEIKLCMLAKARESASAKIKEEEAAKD
MT1-MMP act inh: blocks activation of human MT1-MMP; P50281; HT1080 RFP-PRO-GFP cells, GFP/RFP ratio fluorescence, overnight; percent of plate control window, DMSO zero; GFP/RFP ratio change, % at 20 µM; actives 0.061% (n = 360,000); AID 651647;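 active = GFP/RFP ratio change of at least 30% with cell ATP level not reduced by more than half and red fluorescence within 50% of control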
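Test system: HT1080 RFP-PRO-GFP cells; Benchmarks: DMSO and RFP-L50D-GFP cell wells; Timing: cells overnight before dosing, compound overnight, 37 °C, 5% CO2; Compound: one 20 µM compound dose with 1% DMSO; Read-out: GFP/RFP fluorescence ratio.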
SKN-1 block: inhibitors of C. elegans SKN-1; C. elegans VP596 Pgst-4::GFP/RFP ratio, acrylamide-induced, 24 h; inhibition, % at 21.8 µM; actives 0.49% (n = 360,000);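 active = interference check ratio from 0.5 to 1.5 plus GFP to RFP signal ratio inhibition reaching or exceeding a fixed threshold, cut at about 30% in these data, passing the limit was not always enough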
Of the large screens only hits and unclear results are named; the others gave an inactive call. Shown are actives, neighbours in structure and some others; about 2.3% of the full set was active somewhere.

CCC(C(=O)Nc1cccc(S(=O)(=O)N(C)c2ccccc2)c1)c1ccccc1 (stereo unspecified)	SKN-1 block 40.3
Cc1ccc(/C=C2\SC(=S)N(/N=C/c3cc([N+](=O)[O-])ccc3O)C2=O)o1	Rpn11 block 45.6, CSN inh 56.1, SUMO1 PPI mod 45.3, DNMT1 block 83.0
Cc1oc2ccc(O)cc2c1C(=O)c1ccc([N+](=O)[O-])cc1	none
Cc1sc2ncn(CC(=O)NCCCC(=O)N3CCN(c4ccccc4)CC3)c(=O)c2c1C	CSN inh 76
CC(=O)Nc1ccc(CN(C)c2c(C)nc3ccc(C(=O)N(C)Cc4ccco4)cn23)cc1	none
COc1cc(CNc2ncnc3c2ncn3[C@H]2CN(CCN3CCOCC3)C[C@@H](CO)O2)cc(OC)c1OC	none
COc1ccc(N2CSC(=S)N(c3ccc(OC)cc3)C2)cc1	none
Cc1ccc(OCc2ccc(C(=O)Nc3nccs3)o2)cc1C	SKN-1 block 55.6
CC1=C(C(=O)OCc2ccccc2)C(c2cccc([N+](=O)[O-])c2)NC(=O)N1CCCCCC(=O)O (stereo unspecified)	none
O=C(Nc1nc2c(s1)CCc1ccccc1-2)c1ccco1	SKN-1 block 41.4
CC(=O)c1c(C)[nH]c(C(=O)OCC(=O)N2CCc3ccccc32)c1C	DNMT1 block 50.1
CC(C)(CN1CCc2ccccc2C1)NS(=O)(=O)c1ccc(Cl)cc1	SUMO1 PPI mod 44.6
C#CCOCCOCCOCCNc1nc(N2CCN(C(=O)C(Cc3cc4ccccc4[nH]3)n3cc(C(N)C(C)CC)nn3)CC2)nc(N2CCN(C(=O)C(Cc3cc4ccccc4[nH]3)n3cc(C(N)C(C)CC)nn3)CC2)n1 (stereo unspecified)	CSN inh 43.8
Cc1cccc(N/C=C/C(=O)c2ccc(Cl)cc2)c1	none
CNc1ncnc2c1ncn2[C@H]1CN(Cc2ccc(-c3ccccc3)cc2)C[C@@H](CO)O1	none
CCOC(=O)[C@]12CCCC=C1N(Cc1cccc3ccccc13)C(=O)[C@H](CC(=O)N1CCCC1)C2	none (no result: Rpn11 block, DNMT1 block)
CCC1=NN2C(=N)/C(=C/c3c(C)nn(-c4ccccc4)c3Cl)C(=O)N=C2S1	none
O=C1NC(Cc2ccccc2)c2nc3ccc(F)cc3c(=O)n2-c2ncccc21 (stereo unspecified)	none
CC1CCN(C(=O)CCCNC(=O)Cn2cnc3sc4c(c3c2=O)CCCC4)CC1	none
CCOC(=O)c1cc(-c2ccco2)nc2c1c(C)nn2-c1ccccc1	SKN-1 block 39.5
CCOC(=O)C1=C(C)N=c2s/c(=C/c3ccc(OCC(=O)O)cc3)c(=O)n2C1c1cc(OC)c(OC)c(OC)c1 (stereo unspecified)	none (no result: MT1-MMP act inh)
N#C/C(=C/C1=C(N2CCOCC2)C(=C/c2cccc([N+](=O)[O-])c2)/CC1)C(=O)Nc1ccccc1F	CSN inh 53.2
CCN(CC)CCN1C(=O)C(=O)/C(=C(/O)c2cnn(-c3ccccc3)c2C)C1c1ccc(C)o1 (stereo unspecified)	SKN-1 block 46
COc1ccc(NC(=O)CSc2nnc(-c3ccco3)c(-c3ccco3)n2)cc1OC	none
COCCn1c(=NC(=O)c2ccc(S(=O)(=O)N3CCOCC3)cc2)sc2cc(S(N)(=O)=O)ccc21	none
COC(=O)c1ccc(N2C(c3ccsc3)=Cc3cc4c(cc3C2CC(=O)c2ccco2)OCO4)cc1 (stereo unspecified)	none (no result: Rpn11 block, DNMT1 block)
Nc1sccc1C(=O)NCc1ccccc1	SKN-1 block 39 (no result: Rpn11 block, DNMT1 block)
N#C/C(=C/c1ccc(OCc2ccc(C(=O)O)cc2)c(Br)c1)c1cccc(F)c1	DNMT1 block 92.5
NC1=C(c2ccc([N+](=O)[O-])cc2)C(=O)CO1	none
O=c1ccc2c(-c3ccccc3)c3ccc(O)cc3oc-2c1	DNMT1 block active
CCOC(=O)C1=C(C)N(CCCCCC(=O)O)C(=O)NC1c1cccc([N+](=O)[O-])c1 (stereo unspecified)	DNMT1 block 92.2
O=c1cc2oc3cc(O)c(O)cc3c(-c3ccccc3O)c-2cc1O	DNMT1 block 110.2
CNc1cc(C)c(C#N)c2nc3ccccc3n12	none
CN(C)CCCO[C@@H]1[C@H]2OC(C)(C)O[C@H]2O[C@@H]1[C@H](O)CO	SKN-1 block 43.6
COc1ccc(C(C)(NC(C)=O)c2nc(-c3ccc(F)cc3OC)cs2)cc1 (stereo unspecified)	none
COc1ccc(N=Nc2ccc(O)c3ncccc23)cc1	SUMO1 PPI mod 51.1, DNMT1 block 71.0
O=C(/C=C\Nc1ccccn1)c1ccc(Cl)cc1	SKN-1 block 41.5
COc1cc(CNC(=O)Nc2nnc([C@H]3C[C@H](O)[C@@H](CO)O3)s2)cc(OC)c1OC	none
O=C(CCN1CCN(S(=O)(=O)c2ccc(Cl)cc2)CC1)Nc1ccc(F)cc1	SKN-1 block 46.2
Cc1cnc2ccc(F)cc2c1	none
CC(C)C[C@@H](CN1CCC[C@@H]1CN1C(=S)NC[C@@H]1Cc1ccc(O)cc1)N1C[C@H](Cc2ccc(O)cc2)N(CCc2ccccc2)C1=S	none
CC(C)C1Nc2c(O)cc(Cl)c([N+](=O)[O-])c2C2C=CCC21 (stereo unspecified)	none
COc1cccc(-c2cc(C(=O)NC3CC3)c3ccccc3n2)c1	none
COc1ccc([C@H]2CC(=O)C=C(c3cccc(Cl)c3)C2)cc1	none
COc1ccc(-c2cnc3c(NC(C)=O)cc(-c4ccc(C(=O)N5CCOCC5)cc4)cn23)cc1OC	none
O=C1C(Cl)=C(N2CCCCC2)C(=O)C(Cl)=C1c1cnc(N2CCCCC2)s1	DNMT1 block 84
CCCC[C@@H]1CNC(=O)C(=O)N1CC1CCCCC1	none (no result: Rpn11 block, DNMT1 block)
CCCCC(=O)N(C)c1c(CC)nc2c(OCc3cc(Cl)cc(Cl)c3)cccn12	none
CSc1ccc(C2=C/C(=C3/SC(=S)NC3=O)c3ccccc3O2)cc1	DNMT1 block 70.3
CCCCNC(=O)c1nc(-c2cccs2)oc1-c1ccc(Cl)cc1	none (no result: Rpn11 block, DNMT1 block)
Nc1ccc(-c2c3ccc(=O)cc-3oc3cc(O)ccc23)cc1C(=O)O	DNMT1 block active
CCCCCCCCn1c2c(c(=N)c3ccccc31)CCC2	none
Fc1ccc(Nc2nnc(-c3ccncc3)s2)cc1Cl	SUMO1 PPI mod 42.7
CCOC(=O)c1c(C)c(C)n2c1NC(=O)C2	SKN-1 block 46.4 (not shown: Rpn11 block)
Cc1cc(C)cc(C(=O)N/N=C/c2ccoc2)c1	none
CCCCN1C(=O)C(=O)NC[C@H]1Cc1cccc2ccccc12	CSN inh 51.3 (no result: Rpn11 block, DNMT1 block)
O=C(Oc1ccccc1)N1CCN(c2ccc(F)cc2)CC1	SKN-1 block 42.5
NS(=O)(=O)c1ccc(CCNC(=O)C2Cc3ccccc3CN2C(=O)c2ccco2)cc1 (stereo unspecified)	none
O=C1NC[C@@H](Cc2cccc3ccccc23)N(CCc2cccc(F)c2)C1=O	CSN inh 54.4 (no result: Rpn11 block, DNMT1 block)
CC1(C(=O)NCCC(F)(F)F)Cc2c(-c3ccccc3)ccnc2O1 (stereo unspecified)	none
Cn1ccsc1=NC(=O)c1ccc(Cl)cc1	SKN-1 block 43.2
